Sampled rows, rich in hits. Any-hit rate of the full collection: about 2.2%.
V-ATPase pHluor: regulators of yeast V-ATPase proton pumping, primary screen, pHLuorin cytosolic pH fluorescence; AID 504577, 2011; response, % at 10 µM; 350,000 tested, 0.37% active; S. cerevisiae; in the data active = response mostly above about 7.3%, no sharp cut-off; inactive = mostly below about 5.4%; note: actives read high
HIV Env fusion: inhibitors of HIV-1 Env-driven cell-cell fusion, primary screen, HeLa-JRFL effector, CEM21 target cells, luciferase; inhibition, % at 12.3 µM; 360,000 tested, 1.1% active; AID 651610, 2012;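 active = mean replicate inhibition score of at least 50 and every replicate individually at or above 50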;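 note: 0% = plate neutral controls and 100% = maraviroc near 300 nM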
GAA850 FXN act: FXN promoter activators, primary screen, cell-based, luciferase luminescence, HEK293 lucGAA850 | HEK293 lucGAA850 FXN promoter luciferase reporter, 24 h; percent of 10 µM SAHA response | activation, % at 6 µM | 360,000 tested, 0.56% active | AID 540364, 2011;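 active = activation above the average of all compounds screened plus 3 SD, cutoff fixed separately per campaign, cut at about 7.5% in these data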;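 note: 0% = DMSO wells and 100% = 10 µM SAHA wells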
NR2E3 ag-1: inhibitors of NR2E3-RetCOR corepressor binding, primary screen, NR2E3 agonist project, biochemical, TR-FRET, GST-NR2E3, biotin-RetCOR | Photoreceptor-specific nuclear receptor (Homo sapiens), Q9Y5X4 | 1536-well | inhibition of corepressor binding, % at 4.78 µM | 320,000 tested, 0.12% active | AID 2300, 2010;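 active = percent inhibition above the cutoff of mean plus 3 SD of all tested compounds, set per screening campaign, cut at about 20% in these data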;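 note: 0% = DMSO wells and 100% = biotin wells as full block of FRET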
Target sequence (Q9Y5X4 whole entry, looked up): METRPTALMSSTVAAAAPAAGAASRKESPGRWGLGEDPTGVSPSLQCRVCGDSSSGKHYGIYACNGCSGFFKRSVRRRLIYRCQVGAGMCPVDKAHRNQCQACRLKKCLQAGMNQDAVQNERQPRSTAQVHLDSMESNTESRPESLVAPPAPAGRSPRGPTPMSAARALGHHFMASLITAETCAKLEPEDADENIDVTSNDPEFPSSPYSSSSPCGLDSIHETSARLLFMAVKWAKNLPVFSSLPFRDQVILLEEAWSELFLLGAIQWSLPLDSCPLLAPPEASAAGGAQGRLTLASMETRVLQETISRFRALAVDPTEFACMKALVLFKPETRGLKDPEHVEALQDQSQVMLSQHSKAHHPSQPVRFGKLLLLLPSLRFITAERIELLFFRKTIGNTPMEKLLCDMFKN
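Material – GST-tagged NR2E3 plus biotinylated RetCOR corepressor · Quantity – NR2E3 fusion 1.35 nM · Times – 5 h incubation at 4 °C · Medium – pH 7.5 Tris-based buffer · Technique – TR-FRET, Eu(K)-anti-GST donor, streptavidin-D2 acceptor, ex 340, em 617/671 nm · Benchmarks – high control biotin, low control 0.6% DMSO · Format – 1536-well plates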
GalR3 antagonist: GalR3 antagonists in HEK293 cells, primary screen, cell-based, fluorescence readout; Galanin receptor type 3 (Homo sapiens), O60755; HEK293 GalR3-CNG cAMP membrane potential fluorescence; galR3 body fused to GalR1 C-terminus; inhibition, % at 3 µM; 360,000 tested, 0.44% active; AID 651719, 2012;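 active = inhibition above the screen-wide average plus 3 SD, cut at about 13% in these data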;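 note: forskolin and galanin both at EC90 stimulate the cells; cAMP rise reported by CNG channel membrane potential dye signal; 0% = forskolin plus galanin with DMSO and 100% = forskolin alone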
Target sequence (O60755 1-299 limits assumed): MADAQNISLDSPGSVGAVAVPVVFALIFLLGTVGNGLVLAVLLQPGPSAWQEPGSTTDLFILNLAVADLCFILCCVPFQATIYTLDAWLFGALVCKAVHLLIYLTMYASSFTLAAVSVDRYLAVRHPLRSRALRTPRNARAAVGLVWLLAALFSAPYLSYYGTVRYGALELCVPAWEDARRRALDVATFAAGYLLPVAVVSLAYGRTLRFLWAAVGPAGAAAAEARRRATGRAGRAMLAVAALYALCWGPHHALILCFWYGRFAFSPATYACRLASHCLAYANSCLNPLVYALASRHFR
NR2E3 ag-2: NR2E3 agonists in two-hybrid cells, primary screen, cell-based, luminescence, CHO-S, Gal4-NCOR/VP16-NR2E3 | 360,000 tested, 0.35% active | inhibition of corepressor binding, % at 3.98 µM | luciferase | AID 602229, 2012;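 active = inhibition above the mean of all tested compounds plus 3 SD, cut at about 70% in these data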;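 note: 0% = DMSO with NR2E3 transfected cells and 100% = cells lacking NR2E3 construct; higher means lower luciferase signal from less NR2E3 corepressor binding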
Active calls of the source: *; [ ] = remark or other dose.

Screening O=C(NCCO)Nc1ccc2nc(-c3ccco3)c(-c3ccco3)nc2c1 returned NR2E3 ag-1 46.2*.
CN(C)C(=O)C[C@H]1CC[C@@H](NC(=O)c2ccc(F)cc2)[C@@H](CO)O1 was read as HIV Env fusion -0.5[16.7 µM].
CCc1cnc(N2[C@@H](C#N)[C@H](c3ccc(C#Cc4ccccc4F)cc3)[C@@H]2CO)s1 was read as HIV Env fusion 59.1*[16.7 µM].
For CCCC(NC(=O)c1c(C)noc1C)C12CC3CC(CC(C3)C1)C2 (stereo not drawn) the results were V-ATPase pHluor -0.9, HIV Env fusion 59.8*, GAA850 FXN act 1.8, NR2E3 ag-1 -0.2, GalR3 antagonist 10.2 and NR2E3 ag-2 -13.1.
For COc1cc(C=NNc2ccccc2)ccc1OC(=O)c1ccccc1 the results were V-ATPase pHluor -1.8, HIV Env fusion -41.9, GAA850 FXN act -2.0, GalR3 antagonist -4.2 and NR2E3 ag-2 9.5.
Screening Cc1cc(C)c2nc(Nc3nc(CSc4nc5ccccc5[nH]4)cc(=O)[nH]3)nc(C)c2c1 returned V-ATPase pHluor 1.2, HIV Env fusion 83.5*, GAA850 FXN act 3.6, GalR3 antagonist 4.5 and NR2E3 ag-2 8.2.
For Cc1ccccc1COC[C@H](CC(C)C)N1CCN(C(=O)c2cccc(C(F)(F)F)c2)CCC1=O the results were V-ATPase pHluor 4.4, HIV Env fusion 72.0*, GAA850 FXN act 0.6, NR2E3 ag-1 0.7, GalR3 antagonist -5.1 and NR2E3 ag-2 -8.3.
Screening O=C(CSc1nnc(SCc2ccccc2)s1)N/N=C/c1ccc(Cl)cc1Cl returned V-ATPase pHluor -0.1, HIV Env fusion 21.6, GAA850 FXN act 0.8, NR2E3 ag-1 1.1, GalR3 antagonist -1.2 and NR2E3 ag-2 -16.3.
`CC(C)CC#Cc1ccc2c(c1)O[C@@H](CN(C)C(=O)NC(C)C)[C@H](C)CN([C@@H](C)CO)S2(=O)=O` gave HIV Env fusion 20.9[16.7 µM].
For C[C@H]1CN([C@@H](C)CO)S(=O)(=O)c2ccc(-c3ccccc3)cc2O[C@H]1CN(C)Cc1ccccc1 the results were HIV Env fusion 55.2*[16.7 µM].
COc1cc(C2C(C(=O)c3ccc(C)o3)=C(O)C(=O)N2c2cc(C)on2)cc(OC)c1OC (stereo not drawn) was read as V-ATPase pHluor 0.6, HIV Env fusion -82.7, GAA850 FXN act -0.4, NR2E3 ag-1 -1.6, GalR3 antagonist -2.0 and NR2E3 ag-2 -3.5.
`Cc1noc(C)c1S(=O)(=O)N(C)C[C@H]1Oc2ccc(NC(=O)Nc3ccc(C(F)(F)F)cc3)cc2CC(=O)N([C@H](C)CO)C[C@@H]1C` gave HIV Env fusion 0.6[16.7 µM].
For COC(=O)CCC(=O)Nc1nccs1 the results were V-ATPase pHluor -1.6, HIV Env fusion -4.0, GAA850 FXN act 2.2, NR2E3 ag-1 0.9, GalR3 antagonist 0.8 and NR2E3 ag-2 2.3.
CC(C)NC(=O)Nc1ccc2c(c1)C(=O)N([C@@H](C)CO)C[C@H](C)[C@@H](CN(C)Cc1ccncc1)OCCCC[C@H](C)O2 was read as HIV Env fusion -43.5[16.7 µM].
Screening C[C@@H]1CN([C@H](C)CO)C(=O)c2cc(NS(=O)(=O)c3ccc(Cl)cc3)ccc2O[C@@H](C)CCCCO[C@H]1CN(C)C(=O)Nc1ccc(C(F)(F)F)cc1 returned HIV Env fusion 55.0*[16.7 µM].
C[C@@H]1CN([C@@H](C)CO)C(=O)Cc2cc(NS(=O)(=O)c3cccs3)ccc2O[C@H]1CN(C)Cc1ccc(C(F)(F)F)cc1 was read as HIV Env fusion 77.5*[16.7 µM].
`C[C@@H]1CN([C@H](C)CO)C(=O)c2cc(NC(=O)Nc3ccc(F)cc3)ccc2O[C@@H](C)CCCCO[C@@H]1CN(C)Cc1ccc(C(F)(F)F)cc1` gave HIV Env fusion 57.4*[16.7 µM].
Screening Cc1n[nH]c(=S)n1/N=C/c1ccccc1OCc1ccc(Cl)cc1 returned V-ATPase pHluor 6.1, HIV Env fusion -63.7, GAA850 FXN act 8.3*, NR2E3 ag-1 1.9, GalR3 antagonist 7.1 and NR2E3 ag-2 -59.6.
`CCCn1c(SCC(=O)NC2CC2)nnc1-c1cccs1` gave V-ATPase pHluor 1.0, HIV Env fusion -20.2, GAA850 FXN act 0.5, NR2E3 ag-1 1.8, GalR3 antagonist -2.4 and NR2E3 ag-2 3.2.
C=CC[C@H](CC(=O)N(CCO)Cc1ccccc1)C(=O)N[C@H](COC(=O)[C@@H](CC=C)CC(=O)OC(C)(C)C)Cc1c[nH]c2ccccc12 was read as V-ATPase pHluor 3.9, HIV Env fusion 64.1*, GAA850 FXN act -5.4, GalR3 antagonist -7.2 and NR2E3 ag-2 -4.4.
Screening COc1ccc(NC(=O)c2ccccc2-c2ccccc2)cc1 returned V-ATPase pHluor -0.4, HIV Env fusion -9.7, GAA850 FXN act 2.1, NR2E3 ag-1 1.6, GalR3 antagonist -3.5 and NR2E3 ag-2 2.3.
For c1cc(SC2CCCCC2)cc(-c2nc3cnccn3c2NC2CCCCC2)c1 the results were V-ATPase pHluor 1.5, HIV Env fusion 59.1*, GAA850 FXN act -0.1, GalR3 antagonist -4.0 and NR2E3 ag-2 17.2.
For C[C@H]1CCCCO[C@@H](CN(C)Cc2ccccc2)[C@@H](C)CN([C@@H](C)CO)C(=O)c2cc(NC(=O)Nc3ccc(F)cc3)ccc2O1 the results were HIV Env fusion 69.5*[16.7 µM].
Screening O=C(C[C@@H]1CC[C@@H](NC(=O)c2cnccn2)[C@H](CO)O1)NCc1ccccc1F returned HIV Env fusion 9.5[16.7 µM].
`C[C@@H]1CN([C@@H](C)CO)C(=O)c2c(c3ccccc3n2C)-c2ccccc2CO[C@@H]1CN(C)S(=O)(=O)c1cn(C)cn1` gave HIV Env fusion -21.4[16.7 µM].
Cc1ccc(S(=O)(=O)N2CCC(C(=O)Nc3ccc(S(=O)(=O)N4CCOCC4)cc3)CC2)cc1 was read as V-ATPase pHluor 0.1, HIV Env fusion 29.1, GAA850 FXN act 2.8, GalR3 antagonist -7.6 and NR2E3 ag-2 9.8.
C[C@H]1CN([C@@H](C)CO)S(=O)(=O)c2ccc(-c3ccccc3)cc2O[C@H]1CN(C)CC1CC1 was read as HIV Env fusion 18.7[16.7 µM].
`CNC[C@@H]1Oc2ccc(NC(=O)Cc3ccccc3)cc2C(=O)N([C@H](C)CO)C[C@H]1C` gave HIV Env fusion 19.4[16.7 µM].
`O=C1C(=O)N(CCN2CCOCC2)C(c2ccc(Cl)c(Cl)c2)/C1=C(/O)c1ccc2c(c1)OCO2` (stereo not drawn) gave V-ATPase pHluor -2.3, HIV Env fusion 63.3*, GAA850 FXN act 2.2, NR2E3 ag-1 14.7, GalR3 antagonist -1.4 and NR2E3 ag-2 -26.6.

Source: PubChem BioAssay (several laboratories)
